Data on two compounds can be found in article PMC10448692 (ACS Omega, 2023).

One series relates to DNA (PDB ID: 1BNA). The following applies: reported docking; cited from earlier work.
Series [1] is described as follows: Lipophilicity by shake flask, n-octanol/water partition. The conditions noted are these: room temperature. It counts as physicochemical. The gist of the method:
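Shake-flask method. Each compound was added separately to n-octanol and to double-distilled water and shaken 24 h at room temperature to saturate each phase. Undissolved solid was removed by centrifugation or filtration, and the saturated solution was evaporated to dryness. Residue weight gave solubility, from which logS and logP were computed.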

Take `O=C(O)CNC1CCCCC1` [CHgly, cyclohexyl glycine]: the “docking energy with DNA” value in the series with DNA (PDB ID: 1BNA) is -5.71 kcal/mol.

For `NCC(=O)O` [gly, Glycine], the “experimental logP” value in series [1] was −2.7; in series [1] (listed as Gly), “–2.76”.
